From PubChem
CAL PDZ FP-1 = CAL PDZ peptide-binding inhibitors, primary screen, biochemical, fluorescence polarization, Cer-tagged CAL PDZ, HTS; Golgi-associated PDZ and coiled-coil motif-containing protein (Homo sapiens), Q9HD26; purified CAL PDZ, TMR-peptide fluorescence polarization, 1 h; inhibition, % at 20 µM; 330,000 tested, 0.02% active; AID 504414, 2011;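 active = highest replicate inhibition of at least 40%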;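 note: plate controls were DMSO neutral control wells for no effect and unlabeled competitor peptide control wells for full effect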
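Material: tagged CAL PDZ domain; buffer or medium: 25 mM sodium phosphate pH 7.4, 150 mM NaCl, TCEP, IgG, Thesit; compound dosing: single point, 20 µM; schedule: 1 h incubation at room temperature before polarization reading; measured by: FP readout, S and P plane fluorescence; read-out basis: percent inhibition from loss of millipolarization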
cardiac RTF act = cardiac RTF calcium sensitivity activators, primary screen, biochemical, IANBD-TnC fluorescence, EC20 calcium | Troponin I, cardiac muscle (Homo sapiens) + Troponin T, cardiac muscle (Homo sapiens) + … | IANBD-labeled TnC RTF fluorescence at EC20 calcium; 0% EC20 calcium, 100% full calcium | activation, % at 7.2 µM | 340,000 tested, 0.24% active | AID 493008, 2010;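 active = activation above the mean over all tested compounds plus 3 SD, cut at about 30% in these data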;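 note: rise in fluorescence read as greater calcium sensitivity of cardiac thin filaments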
CAL PDZ FP-2 = untagged CAL PDZ binding inhibitors, primary screen, biochemical, fluorescence polarization, HTS; Golgi-associated PDZ and coiled-coil motif-containing protein (Homo sapiens), Q9HD26; purified CAL PDZ, TMR-peptide fluorescence polarization, 1 h; inhibition, % at 24.9 µM; 300,000 tested, 0.92% active; AID 602252, 2012;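 active = mean inhibition of at least 30% with at least half of replicates also reaching 30%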;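 note: 0% = DMSO neutral control and 100% = excess unlabeled competitor peptide PRC23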
C-LANA FP = inhibitors of KSHV C-LANA binding to DNA, primary screen, biochemical, fluorescence polarization, FAM-LBS DNA, MBP-C-LANA, single point. Kaposi's sarcoma herpesvirus LANA C-terminal domain (residues 932-1162) DNA binding. inhibition, % at 9 µM. 340,000 tested, 0.078% active. AID 504423, 2011;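 active = highest replicate inhibition at or above 60% at 9 µM, even if other replicates fall short; inactive = all replicates below 60% inhibition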;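 note: 0% = neutral control wells and 100% = 4 µM acridine orange control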
Keap1 Nrf2 FP = Keap1-Nrf2 protein-protein interaction inhibitors, primary screen, biochemical, fluorescence polarization, single point; Kelch-like ECH-associated protein 1 (Homo sapiens), Q14145; Keap1 Kelch-Nrf2 peptide fluorescence polarization, 1536-well; inhibition, % at 9.4 µM; 340,000 tested, 0.15% active; AID 504523, 2011; in the data active = inhibition above about 12%;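 note: human Keap1 Kelch domain with fluorescein labeled Nrf2 9mer peptide probe; 0% = neutral control wells and 100% = peptide positive control; higher means more block of Keap1 binding to Nrf2 peptide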
Target sequence (Q14145 whole entry, looked up, the tested form may be a part): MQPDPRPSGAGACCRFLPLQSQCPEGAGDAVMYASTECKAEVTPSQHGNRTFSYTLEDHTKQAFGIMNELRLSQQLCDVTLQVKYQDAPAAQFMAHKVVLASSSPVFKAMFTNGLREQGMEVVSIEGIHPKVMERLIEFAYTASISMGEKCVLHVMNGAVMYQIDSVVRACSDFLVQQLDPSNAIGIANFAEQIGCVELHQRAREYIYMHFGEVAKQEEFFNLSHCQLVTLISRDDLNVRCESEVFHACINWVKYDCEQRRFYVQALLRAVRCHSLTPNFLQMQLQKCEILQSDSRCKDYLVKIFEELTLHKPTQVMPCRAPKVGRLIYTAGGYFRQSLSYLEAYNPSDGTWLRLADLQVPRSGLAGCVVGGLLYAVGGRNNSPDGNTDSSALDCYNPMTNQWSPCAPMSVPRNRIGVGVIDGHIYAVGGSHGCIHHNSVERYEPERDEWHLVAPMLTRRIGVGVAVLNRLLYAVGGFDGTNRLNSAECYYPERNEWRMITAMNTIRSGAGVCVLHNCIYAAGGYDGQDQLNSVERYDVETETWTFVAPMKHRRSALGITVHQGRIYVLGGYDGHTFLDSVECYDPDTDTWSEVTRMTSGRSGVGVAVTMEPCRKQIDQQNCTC
Cardiac RTF inh = cardiac RTF calcium sensitivity inhibitors, primary screen, biochemical, IANBD-TnC fluorescence, EC70 calcium; inhibition, % at 7.15 µM; 340,000 tested, 0.12% active; AID 493244, 2011; Troponin I, cardiac muscle (Homo sapiens) + Troponin T, cardiac muscle (Homo sapiens) + …; IANBD-labeled cardiac RTF, Ca2+ fluorescence;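 active = inhibition above the mean inhibition of all tested compounds plus 3 SD, cut at about 17% in these data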;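 note: assay run at fixed EC70 calcium of 1.6 mM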
Numbers without * were called inactive; nt = no result given. This is a sample that favours compounds with a hit; in the whole collection about 1.3% have one here.

SMILES | CAL PDZ FP-1 | cardiac RTF act | CAL PDZ FP-2 | C-LANA FP | Keap1 Nrf2 FP | Cardiac RTF inh
C[C@]12CCC3C(CC[C@H]4C[C@H](O)CC[C@]34C)C1[C@@H](O)[C@@H](O)[C@@H]2O (some centres undefined) | 0 | 6 | 20 | 0 | -3 | -10
CC(C)[C@@]1(NC(=O)[C@@H]2C[C@@H]3c4cccc5[nH]cc(c45)C[C@H]3N(C)C2)O[C@@]2(O)[C@@H]3CCCN3C(=O)[C@H](Cc3ccccc3)N2C1=O | -2 | 8 | nt | 0 | 0 | 6
Cc1cc(C)c(Cn2c(C(=O)O)c(C=O)c3ccccc32)c(C)c1 | 13 | 64* | -6 | -8 | -69 | -62
COC(=O)C1=C(c2cccc(OCc3ccccc3)c2)C[C@@H]2CC[C@H]1N2C(=O)NCc1ccccc1C(F)(F)F | 0 | -5 | -1 | 7 | -4 | -13
O=C(CCN1CCOCC1)NCC(=O)Nc1ccc(Br)cc1C(=O)c1ccccc1 | -2 | -1 | 36* | 1 | -6 | -1
COc1ccc(Cn2c(O)c(/C=N/NC(=O)c3ccccc3)c(=O)[nH]c2=O)cc1 | -2 | -5 | -5 | -1 | -2 | 2
COC(=O)C1=C(c2cccc(OCc3ccccc3)c2)C[C@@H]2CC[C@H]1N2C(=O)NCCN1CCOCC1 | 0 | 8 | -3 | -1 | -2 | 5
COc1ccc(N2C(=O)NC(=O)/C(=C\c3cn(C)c4ccccc34)C2=O)cc1 | 1 | 523* | -1 | 35 | 4 | -475
O=C1NC(=O)C(=Cc2ccc(N3CCOCC3)o2)C(=O)N1 | 1 | 47* | 15 | -40 | -171 | -64
C=C1C(C)C2C(Cc3ccccc3)NC(=O)C23OC(=O)/C=C/C(O)CCCC(C)C/C=C/C3C1O (centres undefined) | 0 | -5 | -4 | -1 | 2 | 4
COC(=O)C1=C(c2ccc(OC)c(OC)c2)C[C@@H]2CC[C@H]1N2C(=O)NC1CC1 | 0 | 9 | 0 | -3 | -1 | 4
CN(CC=CCN(C)P(=S)(N1CC1)N1CC1)P(=S)(N1CC1)N1CC1 | -1 | 5 | 34* | -3 | -2 | -4
N#CCCn1cc(C(=O)NCc2ccccc2)c(-c2ccc3c(c2)OCCO3)n1 | 4 | 0 | 47* | 1 | -8 | -12
CSc1nc2ccccc2c(=O)n1-c1cccnc1 | 0 | 8 | 79* | 2 | -4 | -9
O=C1NC(=S)N(c2ccccc2)C(=O)/C1=C/c1ccco1 | 0 | -6 | -8 | 88* | 0 | -3
O=C1NC(=O)N(c2ccc3c(c2)OCO3)C(=O)/C1=C/c1ccc(N2CCCCC2)o1 | nt | 78* | -41 | -38 | -95 | -81
CCN(CC)c1ccc(C=C2C(=O)N(C)C(=S)N(C)C2=O)o1 | 0 | 22 | -5 | -2 | -6 | -23
CCN(CC)c1ccc(/C=C2\C(=O)NC(=S)N(c3ccc(OC)cc3OC)C2=O)o1 | 0 | 76* | -4 | -32 | -21 | -101
CN(CC(=O)Nc1ccccc1-c1ccccc1)C1CCCCC1 | -1 | 4 | nt | -2 | -3 | -4
CCC1(C)OC(c2ccccc2)=C/C(=C/C=C2C(=O)NC(=O)NC2=O)O1 (centres undefined) | 2 | 123* | -3 | -3 | -16 | -163
CC(C)C[C@H]1C(=O)N2CCCC2[C@]2(O)O[C@](NC(=O)[C@@H]3C=C4c5cccc6[nH]cc(c56)CC4N(C)C3)(C(C)C)C(=O)N12 (some centres undefined) | 1 | 31* | -1 | 24 | 16* | -56
CN1C[C@H](CO)C=C2c3cccc4[nH]cc(c34)C[C@H]21 | 1 | 18 | 3 | 17 | 9 | -24
CCC1(Oc2ccccc2)C(=O)NC(=O)NC1=O | 1 | -1 | 16 | -1 | -8 | -3
CC(C)[C@H]1C(=O)N2CCC[C@H]2[C@]2(O)O[C@](NC(=O)[C@@H]3C=C4c5cccc6[nH]cc(c56)C[C@H]4N(C)C3)(C(C)C)C(=O)N12 | 1 | 27 | 6 | 28 | 15* | -28
CCn1c(O)c(/C=N/NC(=O)c2ccccc2)c(=O)[nH]c1=S | 0 | -3 | 74* | 0 | -2 | -4
SMILES | CAL PDZ FP-1 | cardiac RTF act | CAL PDZ FP-2 | C-LANA FP | Keap1 Nrf2 FP | Cardiac RTF inh
COc1ccc2c3c([nH]c2c1)C(C)=NCC3 | 5 | 19 | -3 | 0 | -1 | -4
CC1C(=O)OC2CCN3CC4OC4(COC(=O)C(C)(O)C1(C)O)C23 (centres undefined) | -1 | -3 | -2 | -1 | 1 | -7
COC(=O)C1=C(c2c(C)noc2C)C[C@@H]2CC[C@H]1N2C(=O)NCCNC(C)=O | -2 | 3 | -2 | -2 | -5 | -5
CNC(C(=O)c1ccccc1)C(OC)c1cccc([N+](=O)[O-])c1 (centres undefined) | 0 | -3 | 1 | 1 | -3 | 4
CSc1nnc(C2CCNCC2)n1C | -1 | 13 | -3 | -3 | -5 | 7
CCOC(=O)c1sc(/N=C/c2c(O)n(-c3ccccc3)c(=O)[nH]c2=O)c(C#N)c1C | 1 | 7 | -5 | -1 | -21 | 3
CN1C(=O)C[N+]([O-])=C(c2ccccc2)c2cc(Cl)ccc21 | 1 | -4 | nt | 1 | 1 | -2
COc1ccc(N2C(=O)/C(=C/c3ccc(N(C)C)o3)C(=O)NC2=S)cc1 | -2 | 55* | -3 | 0 | -6 | -67
O=C(CN1CCCCC1)NCC(=O)Nc1ccc(Br)cc1C(=O)c1ccccc1 | -1 | 1 | -7 | 1 | -3 | -2
CCN(CC)c1ccc(/C=C2\C(=O)NC(=S)N(C)C2=O)o1 | -1 | 53* | 0 | -5 | -19 | -78
CN1Cc2c(c(C#N)c(N)n(C)c2=S)CC1(C)C | -2 | 50* | -2 | 22 | 16* | -76
O=c1[nH]c(O)c(/C=C2\C=Nc3ccc(OCc4ccccc4)cc32)c(=O)[nH]1 | 1 | 48* | -2 | 5 | -3 | -64
COc1cc2c(cc1OC)C13CCN4CC5CCOC6CC(=O)N2C1C6C5CC43 (centres undefined) | 0 | -3 | -2 | 3 | 2 | 0
